Screens from PubChem.
Compounds with a hit are over-represented: about 1.5% of the library has one in this group of screens.
Wnt bcat act = activators of Wnt/beta-catenin signaling; Wnt/beta-catenin reporter cell assay, activator, plate reader; activation, % at 9.35 µM; 1.2% of 300,000 active; AID 743398; in the data active means activation above about 30%, passing the limit was not always enough; inconclusive means no clear call, values can overlap the other calls;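 further: 0% = neutral control wells and 100% = positive control wells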
Cneo AK release = causes C. neoformans cell lysis; adenylate kinase release luminescence, 4 h; normalised: neutral wells 0, clomiphene wells 100; lysis activity, % at 15 µM; 0.2% of 360,000 active;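 active means mean lysis activity across replicates of at least 80%, whatever share of replicates individually reach that level; inactive means mean lysis activity below 80%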
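Material – Cryptococcus neoformans yeast cells · Quantity – 5 × 10^6 yeast cells/mL · Buffer or medium – YPD medium · Compound – single dose · Timing – 4 h static compound exposure, 37 °C, read 1 h post-reagent · Signal – adenylate kinase release luminescence · Read-out basis – lysis from increased AK signal · Benchmarks – Clomiphene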
PGC1a acetyl inh = lowers PGC1a acetylation signal in U2OS cells; AlphaScreen anti-acetyl-lysine; with virally co-expressed GCN5 acetyltransferase; inhibition, % at 15.6 µM; 0.17% of 350,000 active; AID 651687;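 active means every replicate shows inhibition of at least 40%; inconclusive means mean inhibition at least 40% but some replicate below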;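 further: 0% = neutral control wells and 100% = positive control wells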
MITF act = activators of MITF-driven TRPM1 promoter activity in SK-MEL-5 cells; SK-MEL-5 TRPM1-promoter luciferase, 24 h; % of positive control, neutral wells = 0; activation, % at 12.5 µM; 0.75% of 300,000 active; AID 588334;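 active means mean activation of at least 80% with every replicate also reaching 80%; inconclusive means mean reaches 80% but some replicate falls short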;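 further: 0% = neutral control wells and 100% = parthenolide positive control wells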
The depositor's hits bear a star; ? = inconclusive; nt = no result shown.

SMILES | Wnt bcat act | Cneo AK release | PGC1a acetyl inh | MITF act
COc1ccccc1C(=O)Nc1nnc(SCC(=O)Nc2ccc3c(c2)oc2ccccc23)s1 | 49.0* | 0.0 | nt | 54.1
Cn1cnc(S(=O)(=O)N2CC[C@@H]3[C@@H](CO)Nc4ccc(-c5ccccc5)cc4[C@@H]32)c1 | nt | -7.3 | -17.7 | nt
CSc1nsc(SC)c1NC(=O)Nc1ccccc1C | -2.1 | nt | 103.3* | 6.4
Cc1ccc(C(=O)Nc2cccc(-c3ccc(N4CCOCC4)nn3)c2)cc1C | 29.2 | nt | -3.0 | 75.6
O=C(Nc1nc2cc3c(cc2s1)OCCO3)C1CCCCC1 | 54.5* | -4.8 | 4.4 | 90.8*
COc1cccc(NC(=O)C[C@@H]2CC[C@H]3[C@H](COc4ccc(NC(C)=O)cc4C(=O)N3C)O2)c1 | nt | -0.1 | -1.4 | nt
COc1ccc(NC(=O)N[C@H]2CC[C@H](CCn3cc(-c4ccccc4F)nn3)O[C@@H]2CO)cc1 | nt | 0.5 | 69.1* | nt
Cc1ccc(S(=O)(=O)N(C)C[C@H]2Oc3c(cccc3N(C)C)C(=O)N([C@@H](C)CO)C[C@H]2C)cc1 | nt | 90.4* | -9.9 | nt
CC(=O)N(C)C[C@@H]1Oc2cc(C#Cc3cccnc3)ccc2S(=O)(=O)N([C@H](C)CO)C[C@@H]1C | nt | -5.2 | 6.6 | nt
Nc1ccc(Oc2ccc3nc(-c4ccccc4)c(-c4ccccc4)nc3c2)cc1 | nt | 0.1 | 17.8 | 13.5
Cc1nc2ccc(NC(=O)COc3ccccc3C)cc2s1 | -0.7 | 4.1 | 7.7 | 22.2
O=C(O)CN1C(=O)/C(=C\c2cccc(OC(=O)c3ccco3)c2)SC1=S | -2.0 | -0.8 | nt | 7.5
N#Cc1ccc(C(=O)NC2CCCCCCC2)cc1 | 1.8 | 1.2 | 1.8 | 107.0*
COc1ccc(CN(C)C[C@@H]2Oc3ccc(NC(=O)Nc4ccccc4)cc3CC(=O)N([C@H](C)CO)C[C@@H]2C)cc1 | nt | -1.3 | 8.6 | nt
Nc1cc2c(cc1Br)-c1ccccc1C2=NO | 33.5* | 1.4 | -12.5 | 15.7
CCCN1[C@@H]2Cn3c(ccc(/C=C/c4ccccc4)c3=O)[C@H]1[C@@H](C(=O)NCC1CC1)[C@@H]2CO | nt | 3.2 | nt | nt
S=C(c1ccc(-c2ccccc2Cl)o1)N1CCCCC1 | nt | nt | nt | 67.3
NC(=O)c1ccccc1NC(=O)COc1ccc(Cl)cc1 | 28.9 | -1.1 | -1.9 | ?
O=C(Nc1cccnc1)c1cc(-c2ccc(Cl)cc2)on1 | 40.8* | nt | 1.6 | 129.4*
CCN(CC)C(=O)OCc1c(-c2cccc(OC)c2)ncc2ccccc12 | 0.1 | -0.4 | 1.7 | -1.6
CC(C)NC(=O)N(C)C[C@H]1Oc2c(NC(=O)CCCCCC(=O)Nc3ccccc3N)cccc2C(=O)N([C@@H](C)CO)C[C@@H]1C | nt | nt | 2.1 | nt
Cc1ccc(NC(=O)C(C)N2C(=O)c3ccccc3S2(=O)=O)cc1Cl (configuration not stated) | -1.7 | -0.2 | nt | 6.2
Clc1cc(Cl)c2nc(N3CCCCC3)sc2c1 | 59.8* | -13.3 | -6.9 | 69.8
C[C@H]1CCC/C=C/[C@@H]2C[C@H](O)C[C@H]2[C@H](O)[C@H](S(=O)c2ccc(O)cc2)CC(=O)O1 (some centres not stated) | -24.5 | nt | 66.3* | nt
Cc1ccc(-c2ccc3c(c2)O[C@H](CN(C)S(C)(=O)=O)[C@@H](C)CN([C@@H](C)CO)S3(=O)=O)cc1 | nt | -1.2 | -25.8 | nt
SMILES | Wnt bcat act | Cneo AK release | PGC1a acetyl inh | MITF act
COc1cccc(-c2nc(-c3ccc4c(c3)NC(=O)CO4)cs2)c1 | 12.2 | nt | -1.6 | 105.4*
C(=NOCc1ccccc1)c1ccncc1 | 7.6 | 0.5 | 0.7 | 57.2
COc1ccc(NC(=O)Nc2cc(C)ccc2OC)cc1 | nt | -1.8 | -1.1 | 17.3
Cc1cc(N/N=C/c2ccc3c(c2)OCO3)nc2ccccc12 | -1.3 | nt | nt | 97.8*
Cc1ccc(S(=O)(=O)N2C[C@@H](O)COC[C@@H]3O[C@@H](CC(=O)NCCN4CCCCC4)CC[C@H]32)cc1 | nt | 2.8 | -6.3 | nt
C[C@@H]1CCCCO[C@@H](CN(C)C(=O)c2ccccc2)[C@@H](C)CN([C@H](C)CO)C(=O)c2cc(NC(=O)CCCCCC(=O)Nc3ccccc3N)ccc2O1 | nt | -3.0 | -3.5 | nt
COCC(=O)Nc1ccc2c(c1)[C@H]1C[C@@H](CC(=O)NCc3ccccc3F)O[C@@H](CO)[C@H]1O2 | nt | -0.4 | -1.8 | nt
CCc1c(C(=O)Nc2ccc(OC)cc2)[nH]c(C)c1C(C)=O | 21.6 | -0.2 | -19.8 | nt
Cc1ccc(NC(=O)c2ccoc2C)cc1C | 30.7* | nt | nt | 24.6
O=C(Nc1cccnc1)c1cc(-c2ccc(Cl)cc2Cl)on1 | 43.2* | -0.5 | nt | 12.2
COc1cccc2cc(NC(=O)C3CCCCC3)c(=O)oc12 | nt | 1.9 | 12.2 | 110.4*
Brc1c(CSc2nc3ccccc3o2)nc2ncccn12 | 48.5* | -1.4 | 1.1 | nt
Cc1c(/C=C/C(=O)c2cccs2)cnn1C | 57.2* | -1.5 | 3.4 | 50.3
CCOC(=O)Nc1ccc2c(C)cc(=O)oc2c1 | 28.4 | -0.9 | nt | 103.0*
CCc1noc(C)c1C(=O)NNC(=O)COc1ccccc1C | 34.4* | 0.4 | nt | -3.9
O=C(N/N=C/C=C\c1ccccc1)c1cnccn1 | -0.6 | nt | 0.4 | 14.0
CN1CCN(CCCNC(=O)c2ccc(/C=C3\Oc4ccccc4N(Cc4ccccc4F)C3=O)cc2)CC1 | -0.7 | 107.7* | nt | -33.4
COc1cc(/C=C/C(=O)NC(=O)c2ccccc2O)ccc1O | 19.1 | -8.6 | 0.2 | 83.6*
CCCNC(=O)C[C@@H]1C[C@H]2c3cc(NC(=O)c4cccnc4)ccc3O[C@H]2[C@H](CO)O1 | nt | -3.1 | -2.7 | nt
O=C(CC1CCCCC1)Nc1ccc(-c2ccc3nncn3n2)cc1 | -4.5 | nt | 11.1 | -5.8
CCOC(=O)c1ccc(Nc2ncnc3ccccc23)cc1 | 4.9 | -2.6 | 9.3 | 55.7
O=C(O)c1cccc(NCc2cccnc2)c1 | nt | -0.2 | -2.0 | 2.7
COc1ccc(Nc2ncnc3c2c(C)c(C)n3CCO)cc1 | 41.1* | -3.7 | nt | 70.3
Cn1c(=NC(=O)C(C)(C)C)sc2cccc(F)c21 | 6.2 | nt | 0.6 | 18.2
Nc1nc(SCc2ccccc2)cc(SCc2ccccc2)n1 | 39.0* | -0.8 | 12.5 | 54.0
SMILES | Wnt bcat act | Cneo AK release | PGC1a acetyl inh | MITF act
O=C(Nc1ccc(Cl)cn1)c1ccc2nccnc2c1 | 37.0* | -0.3 | -3.6 | 125.7*
CCOc1ccc(C(=O)NC2CCCCCCC2)cc1 | 41.7* | nt | nt | 78.6
COc1ccc(OCCCC(=O)OCC(=O)Nc2c(C)nn(-c3ccccc3)c2C)cc1 | 1.1 | -3.3 | 85.2* | -1.5
Nc1ccccc1C(=O)NNC1=C(C(=O)C(F)(F)F)CCC1 | 68.5* | -1.1 | 25.2 | nt
O=C(COC(=O)C1=COCCO1)Nc1cc(Cl)c(Cl)cc1Cl | 45.4* | -0.1 | nt | 6.8
CCOC(=O)c1ccc(Nc2ncnc3nc[nH]c23)cc1 | 55.9* | -2.5 | 1.9 | 120.8*
CN(C)C(=O)[C@H]1[C@H](CO)[C@H]2Cn3c(ccc(C4=CCCC4)c3=O)[C@@H]1N2CC1CC1 | nt | 0.0 | nt | nt
CCOC(=O)c1cnc2c(ccc3ccccc32)c1N | 10.3 | -12.1 | 15.1 | nt
CCCCOP(=O)(c1ccc(N(C)C)cc1)C(O)c1ccc(OC)cc1 (configuration not stated) | -2.2 | 1.2 | 82.0* | 1.4
C(=C\c1nc(-c2ccncc2)no1)/c1ccccc1 | 40.3* | -0.1 | 3.4 | 70.2
C[C@H]1CN([C@@H](C)CO)C(=O)CCCn2cc(nn2)CO[C@H]1CN(C)Cc1ccc2c(c1)OCCO2 | nt | -26.3 | 9.4 | nt
C[C@H](CO)N1C[C@H](C)[C@H](CN(C)S(=O)(=O)c2cn(C)cn2)Oc2cc(C3=CCCCC3)ccc2S1(=O)=O | nt | -3.1 | -5.0 | nt
Cc1ccccc1-c1cc(-c2ccccc2O)n[nH]1 | 54.6* | -5.0 | 10.0 | 26.1
C[C@@H]1CN([C@H](C)CO)C(=O)c2cc(C#Cc3ccc(F)cc3)cnc2O[C@@H]1CN(C)S(C)(=O)=O | nt | -4.6 | 14.0 | nt
